Results published in the M2OR odorant receptor database.
Residue numbers refer to the chain shown, from its start.

Tests used:
Conditions in all cases: stereoisomer not certain
[1] = molecular target: T1, OR2M4 (Homo sapiens) (UniProt Q96R27)
T1 sequence (whole entry): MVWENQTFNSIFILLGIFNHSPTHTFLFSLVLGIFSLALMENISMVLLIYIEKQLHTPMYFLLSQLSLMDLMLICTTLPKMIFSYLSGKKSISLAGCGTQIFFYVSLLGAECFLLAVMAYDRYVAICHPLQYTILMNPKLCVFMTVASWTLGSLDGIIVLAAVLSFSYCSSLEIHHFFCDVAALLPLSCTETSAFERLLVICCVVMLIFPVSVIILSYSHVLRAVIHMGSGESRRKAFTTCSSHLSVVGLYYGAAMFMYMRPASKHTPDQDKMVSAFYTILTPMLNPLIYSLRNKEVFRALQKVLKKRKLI
How it was run: (§1)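 Values were gathered from published papers (main text and supplementary material), with extra details requested from the original authors when needed, and checked for typos and inconsistencies. Each receptor–molecule pair is called responsive (active) if the original authors judged the measured signal statistically different from baseline, and non-responsive (inactive) otherwise. Assay methods varied by source, often transient mammalian cell-line luciferase assays. Recorded details include cell line, G-protein, co-transfected protein and tags.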

[2] = molecular target: T2, OR2M5 (Homo sapiens) (UniProt A3KFT3)
T2 sequence (whole entry): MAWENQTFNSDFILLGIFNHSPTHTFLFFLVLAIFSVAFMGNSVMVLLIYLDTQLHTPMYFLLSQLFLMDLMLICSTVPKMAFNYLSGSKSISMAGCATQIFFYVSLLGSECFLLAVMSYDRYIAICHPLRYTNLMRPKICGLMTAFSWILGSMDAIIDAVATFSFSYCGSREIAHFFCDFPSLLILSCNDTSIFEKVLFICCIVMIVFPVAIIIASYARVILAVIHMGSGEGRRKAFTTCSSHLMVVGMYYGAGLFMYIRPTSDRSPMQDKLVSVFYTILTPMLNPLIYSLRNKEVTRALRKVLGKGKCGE
How it was run: as §1

[3] = test system: T3, OR2M5 D11G
T3 sequence (whole entry): T2 sequence (whole entry) with D11G
How it was run: as §1

[4] = test system: OR2M3 M302T
How it was run: as §1

[5] = test system: OR2M3 R266H
How it was run: as §1

[6] = test system: OR2M3 R293S
How it was run: as §1

[7] = test system: OR2M3 V78I
How it was run: as §1

[8] = test system: OR2M3 Y259H
How it was run: as §1

[9] = test system: OR2M5 A156G
How it was run: as §1

[10] = test system: OR2M5 A160V
How it was run: as §1

OR2M3 R293S, sequence (as listed by the source, stated change not applied): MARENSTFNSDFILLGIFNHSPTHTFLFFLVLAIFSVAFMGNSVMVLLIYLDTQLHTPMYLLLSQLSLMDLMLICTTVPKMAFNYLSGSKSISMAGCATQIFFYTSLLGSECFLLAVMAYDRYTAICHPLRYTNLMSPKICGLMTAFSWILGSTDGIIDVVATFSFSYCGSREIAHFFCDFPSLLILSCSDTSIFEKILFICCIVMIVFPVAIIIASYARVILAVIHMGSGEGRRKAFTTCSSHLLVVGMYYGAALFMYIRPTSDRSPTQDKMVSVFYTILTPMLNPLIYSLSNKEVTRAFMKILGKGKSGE
OR2M3 M302T, sequence (as listed by the source, stated change not applied): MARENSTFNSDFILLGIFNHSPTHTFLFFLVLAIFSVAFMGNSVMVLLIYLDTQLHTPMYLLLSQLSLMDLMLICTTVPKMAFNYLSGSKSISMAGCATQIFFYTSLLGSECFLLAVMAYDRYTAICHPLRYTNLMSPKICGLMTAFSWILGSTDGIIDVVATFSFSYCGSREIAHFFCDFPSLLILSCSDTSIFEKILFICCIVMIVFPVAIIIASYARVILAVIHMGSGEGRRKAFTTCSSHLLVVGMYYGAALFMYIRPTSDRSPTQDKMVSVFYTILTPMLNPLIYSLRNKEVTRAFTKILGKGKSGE
OR2M5 A156G, sequence (as listed by the source, stated change not applied): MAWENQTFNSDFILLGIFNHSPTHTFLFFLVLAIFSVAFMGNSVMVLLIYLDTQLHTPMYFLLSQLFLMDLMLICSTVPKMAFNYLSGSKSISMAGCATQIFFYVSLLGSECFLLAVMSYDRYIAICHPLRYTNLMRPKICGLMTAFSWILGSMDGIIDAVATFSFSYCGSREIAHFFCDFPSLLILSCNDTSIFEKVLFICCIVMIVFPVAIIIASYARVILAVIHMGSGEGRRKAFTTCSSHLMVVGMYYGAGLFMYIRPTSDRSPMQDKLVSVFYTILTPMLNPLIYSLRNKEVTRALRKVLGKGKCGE
OR2M5 A160V, sequence (as listed by the source, stated change not applied): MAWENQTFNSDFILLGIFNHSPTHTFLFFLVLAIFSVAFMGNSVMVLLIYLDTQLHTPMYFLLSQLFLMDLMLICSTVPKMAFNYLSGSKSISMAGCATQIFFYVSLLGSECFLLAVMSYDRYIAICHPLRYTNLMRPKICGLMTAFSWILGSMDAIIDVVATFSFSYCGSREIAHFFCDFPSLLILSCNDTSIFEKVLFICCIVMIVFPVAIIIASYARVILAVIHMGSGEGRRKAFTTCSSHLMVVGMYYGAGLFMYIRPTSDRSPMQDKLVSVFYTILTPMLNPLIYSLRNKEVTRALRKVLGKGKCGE
OR2M3 V78I, sequence (as listed by the source, stated change not applied): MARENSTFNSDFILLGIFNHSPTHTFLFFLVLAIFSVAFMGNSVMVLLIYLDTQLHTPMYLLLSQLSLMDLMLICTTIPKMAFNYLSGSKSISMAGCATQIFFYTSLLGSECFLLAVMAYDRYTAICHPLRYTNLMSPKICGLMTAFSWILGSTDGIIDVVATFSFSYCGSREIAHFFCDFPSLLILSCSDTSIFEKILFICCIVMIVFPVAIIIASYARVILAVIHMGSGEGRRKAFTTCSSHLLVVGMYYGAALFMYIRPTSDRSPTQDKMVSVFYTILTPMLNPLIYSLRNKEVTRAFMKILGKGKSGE
OR2M3 R266H, sequence (as listed by the source, stated change not applied): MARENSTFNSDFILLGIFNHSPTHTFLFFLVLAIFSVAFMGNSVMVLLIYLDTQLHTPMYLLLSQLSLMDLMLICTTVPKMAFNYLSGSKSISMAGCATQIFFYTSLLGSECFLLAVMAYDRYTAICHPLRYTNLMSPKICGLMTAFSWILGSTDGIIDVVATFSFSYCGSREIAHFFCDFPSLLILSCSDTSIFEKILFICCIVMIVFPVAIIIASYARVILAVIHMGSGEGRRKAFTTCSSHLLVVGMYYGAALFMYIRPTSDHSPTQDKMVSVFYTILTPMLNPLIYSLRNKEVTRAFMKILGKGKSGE
OR2M3 Y259H, sequence (as listed by the source, stated change not applied): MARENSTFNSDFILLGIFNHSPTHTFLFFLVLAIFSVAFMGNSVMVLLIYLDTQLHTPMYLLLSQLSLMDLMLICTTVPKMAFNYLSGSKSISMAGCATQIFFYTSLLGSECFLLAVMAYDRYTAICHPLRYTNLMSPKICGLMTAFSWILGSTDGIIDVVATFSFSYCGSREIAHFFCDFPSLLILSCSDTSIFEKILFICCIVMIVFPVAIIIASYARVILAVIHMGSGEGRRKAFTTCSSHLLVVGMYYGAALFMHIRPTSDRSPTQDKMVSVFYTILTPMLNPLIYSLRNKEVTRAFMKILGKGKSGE

Q: With CCc1ccc(CC(C)(C)C=O)cc1 as the compound, how does the “odorant receptor agonist call” value [1] read?
A: inactive

Q: Which “odorant receptor agonist call” value [1] does the source give for CC1=C(O)C(=O)OC1C (stereo not drawn) here?
A: inactive

Q: What about the “odorant receptor agonist call” value [2] of the same compound?
A: inactive

Q: And the “odorant receptor agonist call” value [3]?
A: inactive

Q: Which results are given for CCCCC(S)C(C)CO (stereo not drawn)?
A: odorant receptor agonist call [1]: inactive; odorant receptor agonist call [2]: inactive

Q: How did the “odorant receptor agonist call” value [1] turn out when CC1=CCC2CC1C2(C)C (stereo not drawn) was run?
A: inactive

Q: With Cc1ccc(C(C)C)cc1O as the compound, how does the “odorant receptor agonist call” value [1] read?
A: inactive

Q: How did the “odorant receptor agonist call” value [1] turn out when COC1CC2CC1C1CC(C=O)CC21 (stereo not drawn) was run?
A: inactive

Q: Which “odorant receptor agonist call” value [1] does the source give for CCCCCC(S)C(C)CO (stereo not drawn) here?
A: inactive

Q: And the “odorant receptor agonist call” value [2]?
A: inactive

Q: Which results are given for CCCC(S)CCOC(C)=O (stereo not drawn)?
A: odorant receptor agonist call [1]: inactive; odorant receptor agonist call [2]: inactive; odorant receptor agonist call [3]: inactive

Q: How did the “odorant receptor agonist call” value [1] turn out when CCCCCC1C(=O)CCC1CC(=O)OC (stereo not drawn) was run?
A: inactive

Q: CCCCCC1COCCC1OC(C)=O (stereo not drawn) was tested. Which “odorant receptor agonist call” value [1] did it give?
A: inactive

Q: With CCC1OC(C)=C(O)C1=O (stereo not drawn) as the compound, how does the “odorant receptor agonist call” value [1] read?
A: inactive

Q: What about the “odorant receptor agonist call” value [2] of the same compound?
A: inactive

Q: And the “odorant receptor agonist call” value [3]?
A: inactive

Q: C=CCOC(=O)COCCC(C)C was tested. Which “odorant receptor agonist call” value [1] did it give?
A: inactive

Q: Which “odorant receptor agonist call” value [1] does the source give for CCCCCC(=O)C(C)C(C)=O (stereo not drawn) here?
A: inactive

Q: What about the “odorant receptor agonist call” value [2] of the same compound?
A: inactive

Q: How did the “odorant receptor agonist call” value [1] turn out when CCC(=O)C=CC1C(C)=CCCC1(C)C (stereo not drawn) was run?
A: inactive

Q: Which “odorant receptor agonist call” value [1] does the source give for CCCCC1CCC(=O)O1 (stereo not drawn) here?
A: inactive

Q: Which “odorant receptor agonist call” value [2] does the source give for CC1CCCCCCCCCCCCC(=O)C1 (stereo not drawn) here?
A: inactive

Q: With CC(=O)OCc1ccccc1 as the compound, how does the “odorant receptor agonist call” value [1] read?
A: inactive

Q: Which “odorant receptor agonist call” value [1] does the source give for CC(C)(C)C1CCCCC1OCCCCO (stereo not drawn) here?
A: inactive

Q: How did the “odorant receptor agonist call” value [1] turn out when OCc1ccccc1 was run?
A: inactive

Q: What does the source list for CC(CO)CS (stereo not drawn)?
A: odorant receptor agonist call [1]: inactive; odorant receptor agonist call [2]: inactive

Q: How did the “odorant receptor agonist call” value [1] turn out when C=CC(C)(CCC=C(C)C)OC(C)=O (stereo not drawn) was run?
A: inactive

Q: With CC1=C(O)C(=O)C(C)O1 (stereo not drawn) as the compound, how does the “odorant receptor agonist call” value [1] read?
A: inactive

Q: What about the “odorant receptor agonist call” value [2] of the same compound?
A: inactive

Q: And the “odorant receptor agonist call” value [3]?
A: inactive

Q: How did the “odorant receptor agonist call” value [1] turn out when CC(=O)C=CC1=C(C)CCCC1(C)C was run?
A: inactive

Q: CCCC(C)C(=O)OCC (stereo not drawn) was tested. Which “odorant receptor agonist call” value [1] did it give?
A: inactive

Q: For CC1=NC(C)C(C)S1 (stereo not drawn), which “odorant receptor agonist call” value [1] is on record?
A: inactive

Q: What about the “odorant receptor agonist call” value [2] of the same compound?
A: inactive

Q: And the “odorant receptor agonist call” value [3]?
A: inactive

Q: For Cc1occc(=O)c1OC(=O)C(C)C, which “odorant receptor agonist call” value [1] is on record?
A: inactive

Q: How did the “odorant receptor agonist call” value [1] turn out when Cc1cnc(C)c(C)n1 was run?
A: inactive

Q: And the “odorant receptor agonist call” value [2]?
A: inactive

Q: What about the “odorant receptor agonist call” value [3] of the same compound?
A: inactive

Q: For CCC(S)C(C)CO (stereo not drawn), which “odorant receptor agonist call” value [4] is on record?
A: active

Q: And the “odorant receptor agonist call” value [5]?
A: active

Q: And the “odorant receptor agonist call” value [6]?
A: active

Q: And the “odorant receptor agonist call” value [7]?
A: active

Q: And the “odorant receptor agonist call” value [8]?
A: inactive

Q: What about the “odorant receptor agonist call” value [1] of the same compound?
A: inactive

Q: What about the “odorant receptor agonist call” value [2] of the same compound?
A: inactive

Q: And the “odorant receptor agonist call” value [9]?
A: inactive

Q: What about the “odorant receptor agonist call” value [10] of the same compound?
A: inactive

Q: For CC(=O)c1c(C)c([N+](=O)[O-])c(C(C)(C)C)c([N+](=O)[O-])c1C, which “odorant receptor agonist call” value [2] is on record?
A: inactive

Q: Which “odorant receptor agonist call” value [1] does the source give for CC1CC(C)(c2ccccc2)CO1 (stereo not drawn) here?
A: inactive

Q: Which “odorant receptor agonist call” value [1] does the source give for CC(C)CCCC(C)(C)O here?
A: inactive

Q: For CC=CC(=O)C1C(C)=CCCC1(C)C (stereo not drawn), which “odorant receptor agonist call” value [1] is on record?
A: active

Q: For COc1ccc(C)cc1, which “odorant receptor agonist call” value [1] is on record?
A: active

Q: How did the “odorant receptor agonist call” value [1] turn out when CC(C)=CCCC(C)CC=O (stereo not drawn) was run?
A: inactive

Q: With CC(C)=CCCC(C)=CCO as the compound, how does the “odorant receptor agonist call” value [1] read?
A: inactive

Q: CC(CC=O)c1ccc(C(C)(C)C)cc1 (stereo not drawn) was tested. Which “odorant receptor agonist call” value [1] did it give?
A: inactive

Q: For CCCCCCCCC(OC(C)=O)OC(C)=O, which “odorant receptor agonist call” value [1] is on record?
A: inactive

Q: CCC=C(C)C(O)CCCCC (stereo not drawn) was tested. Which “odorant receptor agonist call” value [1] did it give?
A: inactive

Q: CCCCCCC=CCCC=O was tested. Which “odorant receptor agonist call” value [1] did it give?
A: inactive

Q: And the “odorant receptor agonist call” value [2]?
A: inactive

Q: And the “odorant receptor agonist call” value [3]?
A: inactive

Q: Which “odorant receptor agonist call” value [1] does the source give for CCC1OC(=O)C(O)=C1C (stereo not drawn) here?
A: inactive

Q: And the “odorant receptor agonist call” value [2]?
A: inactive

Q: And the “odorant receptor agonist call” value [3]?
A: inactive
